# Results collected from several papers.
# Compare with care: the assays were run in different laboratories.
# Target: Serine/threonine-protein kinase PLK4 (PLK4, Homo sapiens, UniProt O00444)
# One construct used (O00444 1-970): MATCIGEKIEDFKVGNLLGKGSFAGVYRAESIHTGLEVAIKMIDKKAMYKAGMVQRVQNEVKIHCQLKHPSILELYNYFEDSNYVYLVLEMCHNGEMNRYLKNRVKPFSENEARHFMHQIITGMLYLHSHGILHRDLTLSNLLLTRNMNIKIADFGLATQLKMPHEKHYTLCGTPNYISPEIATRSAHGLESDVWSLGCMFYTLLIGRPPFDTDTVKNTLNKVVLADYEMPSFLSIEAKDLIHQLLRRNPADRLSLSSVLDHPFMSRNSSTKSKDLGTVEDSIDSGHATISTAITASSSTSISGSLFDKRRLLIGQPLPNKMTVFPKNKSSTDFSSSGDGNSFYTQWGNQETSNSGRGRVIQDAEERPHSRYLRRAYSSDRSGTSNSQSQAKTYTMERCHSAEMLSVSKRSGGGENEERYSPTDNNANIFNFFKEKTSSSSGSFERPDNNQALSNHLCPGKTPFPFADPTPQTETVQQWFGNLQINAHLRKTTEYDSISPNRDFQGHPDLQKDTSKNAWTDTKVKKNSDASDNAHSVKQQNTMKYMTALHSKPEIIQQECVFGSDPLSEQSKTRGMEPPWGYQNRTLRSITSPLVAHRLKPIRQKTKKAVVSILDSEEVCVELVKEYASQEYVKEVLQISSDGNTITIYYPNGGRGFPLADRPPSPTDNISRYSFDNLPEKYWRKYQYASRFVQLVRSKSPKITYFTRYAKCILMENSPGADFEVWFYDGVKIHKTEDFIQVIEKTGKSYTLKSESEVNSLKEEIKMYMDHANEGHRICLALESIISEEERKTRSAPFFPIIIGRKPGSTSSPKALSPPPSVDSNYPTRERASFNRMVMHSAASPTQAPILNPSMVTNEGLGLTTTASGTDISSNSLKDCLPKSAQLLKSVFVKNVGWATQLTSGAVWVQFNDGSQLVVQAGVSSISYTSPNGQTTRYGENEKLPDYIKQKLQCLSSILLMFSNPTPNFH
SMILES,assay,conditions,remaining binding
Nc1ncc2c(n1)-c1c([nH]c3ccc(C#CC4CC4)cc13)CCCC2,"binding, competition with immobilised ligand",1 µM,87%
c1cnn2ncc(-c3ccnc(N4CCC45COC5)n3)c2c1,binding,1 µM,79%
O=C1CCc2cc(Nc3cc(OC4CCOCC4)c([N+](=O)[O-])cc3Cl)ccc2N1,"cell-free assay, competition with immobilised ligand",1 µM,86%
Cc1cnc(Nc2ccc(C(=O)N3CCC(N4CCCC4)CC3)cc2)nc1-c1cc2ccccc2s1,"binding, competition with immobilised ligand",1 µM,14%
CN(C)c1nccc(-c2cnn3ncccc23)n1,binding,1 µM,96%
CC(C)(O)c1cncc(-c2nc3ccc(F)cc3n2C2CC2)c1,"cell-free assay, competition with immobilised ligand",1 µM,79%
O=C(NCCCN1CCOCC1)c1ccc(Nc2nccc(-c3cc4ccccc4s3)n2)cc1,"binding, competition with immobilised ligand",1 µM,58%
CN1CCN(c2cnc3c(C4CCN(C(=O)c5ccc(OC(F)(F)F)cc5N)CC4)ncnc3c2)CC1,"cell-free assay, competition with immobilised ligand",1 µM,83%
CNC(=O)[C@@H]1CC[C@@H](n2c(-c3ccc4cnccc4c3)nc3ccc(C(=O)NCc4cccc(C(N)=O)c4)cc32)C1,"binding, competition with immobilised ligand",1 µM,100%
FC(F)(F)Oc1cccc(-c2cnc3ccc(-c4ccncc4)nn23)c1,"cell-free assay, competition with immobilised ligand",5 µM,91%
CNC(=O)c1ccc(Nc2ncc(C(F)(F)F)c(NCc3nccnc3N(C)S(C)(=O)=O)n2)cc1,"cell-free assay, competition with immobilised ligand",0.1 µM,79%
O=C(NCCCN1CCOCC1)c1ccc(Nc2ncc(Cl)c(-c3ccc(Cl)s3)n2)cc1,"binding, competition with immobilised ligand",1 µM,38%
Cc1cc(C)c(-n2ccn3nc(-c4cccnc4)cc23)cc1NC(=O)c1cc(C#N)cc(S(F)(F)(F)(F)F)c1,"cell-free assay, competition with immobilised ligand",0.1 µM,64.1%
C[C@@H]1CCN(c2nccc(-c3cnn4ncccc34)n2)C1,binding,1 µM,100%
C[C@@H](c1ccc(-n2cnc3c(N)ncnc32)cc1)N1CCc2nn(C)c(Cc3ccccc3)c2C1=O,"binding, competition with immobilised ligand",0.1 µM,72%
CN(C(=O)c1ccccc1)c1cc(N(C)c2ccc3c(c2)CCc2ccc(C(=O)NCCN4CCOCC4)cc2C3=O)ccc1F,"cell-free assay, competition with immobilised ligand",1 µM,93%
O=C(Nc1c[nH]nc1C(=O)NC1CCNCC1)c1cc(F)cc(F)c1,"binding, competition with immobilised ligand",1 µM,97%
C=CC(=O)N1CCC(C(=O)NCC(=O)N2CCN(c3nc(-c4cnc(N)nc4C(F)F)nc(N4CCOCC4)n3)CC2)CC1,"binding, competition with immobilised ligand",1 µM,89%
CN(CCCC(F)(F)F)c1nccc(-c2cnn3ncccc23)n1,binding,1 µM,100%
C[C@@H]1CN(c2ccc3ncc(-c4ccc5[nH]nc(C6CC6)c5c4)n3n2)C[C@H](C)O1,"binding, competition with immobilised ligand",50 nM,88%
COc1ccnn2ncc(-c3ccnc(N(C)C)n3)c12,binding,1 µM,69%
CC(C)(C)c1ccc(-c2nc(CBr)nn2-c2cccc(O)c2)cc1,"cell-free assay, competition with immobilised ligand",10 µM,88%
CN(C)c1nccc(-c2cnc3ncccn23)n1,binding,1 µM,68%
O=C(N1CCS(=O)(=O)CC1)N1C[C@H](c2ccc(OC(F)(F)F)cc2)C[C@H](c2nc(C3CC3)no2)C1,"cell-free assay, competition with immobilised ligand",1 µM,100%
N[C@@H]1CCN(c2nccc(-c3cnn4ncccc34)n2)C1,binding,1 µM,100%
c1cncc(-c2cccc(Nc3nccc(NC4CCCCC4)n3)c2)c1,"binding, competition with immobilised ligand",10 µM,34%
